According to publication PMC10788905 (Journal of Medicinal Chemistry, 2023):
Structures can show the parent of a compound that is named as a salt. Each block holds one compound with its values, some of them ahead of it.

Assays:
xenograft models = settings: doses lower than 50 mg/kg (ip daily); cited from earlier work
[1] = system: human ether-a-go-go-related gene (hERG) potassium channel; settings: cited from earlier work
breast cancer BT-474 = settings: after 72 h treatment; cited from earlier work
[2] = Liver microsomal stability, mouse and human, UDPGA; type: in vitro ADME; settings: for m,h-LM % at 120 min / m,h-LM t1/2: mouse and human liver microsomes; for m,h-LM % at 120 min: UDPGA, compound remaining at 120 min; for half-life at 4.6 μM: mouse and human, liver microsomes with alamethicin, pH 7.5; for m,h-LM t1/2: UDPGA cofactor
Outline: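 Phase II: compound from a 10 mM DMSO stock (4.6 μM final) was preincubated 15 min at 37 °C with mouse or human liver microsomes plus alamethicin in 0.1 M Tris-HCl pH 7.5, 10% DMSO. UDPGA, D-saccharic acid lactone and MgCl₂ were added and incubated 2 h at 37 °C. Samples at 0–120 min were quenched in cold MeCN with internal standard. No-cofactor matrix controls were run. Mean of ≥2 experiments, duplicates.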

several tumor cell lines = settings: cited from earlier work
[3] = system: melanoma A375 cells expressing GFP-LC3; test: GFP-LC3 reporter autophagy assay; type: cell-based, human; settings: 24 h treatment; for GFP-LC3-positive autophagosomes (fluorescent dots per cell): different concentrations
Outline: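 A375 melanoma cells were stably transfected with EGFP-LC3B and G418-selected; the clone used was validated with 10 μM chloroquine. Cells on glass-bottom plates were exposed to varied compound concentrations for 24 h, fixed in 4% PFA and Hoechst 33342-stained. GFP-LC3 perinuclear dots per cell were counted by fluorescence microscopy, ten fields per dose, four independent replicates.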

BT-474 cells = test: Apoptosis in BT-474; type: cell-based, human; settings: BT-474, different concentrations, 24 h
Outline: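 Poly-caspase activity detected with a live-cell red/green caspase apoptosis detection kit. Cleaved PARP measured by immunoblot in TBS-T with 5% BSA: primary antibody 1:2000, GAPDH loading control 1:100000, HRP-conjugated secondaries 1:10000.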

A375 xenografts = test: A375 subcutaneous xenograft model; type: in vivo, female NMRI-Foxn1nu mice
Tolerability studies = type: in vivo, female CD1 mice; settings: for reduction in body weight: after 8 days
Outline: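 Female CD1 mice (8–9 weeks, 4-day acclimation), 3 per group, received ip compound in saline; controls got saline ip daily. Regimens: 138 μmol/kg daily or every other day; 69 μmol/kg daily or 3 days on/2 off, over an 8-day period. Behavior, body weight, food and water intake were recorded daily. Weight on the pre-treatment day was set to 100%.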

[4] = 30 mg/kg ip, 3/5 d schedule, day 15

- m,h-LM % at 120 min [2]: > 95%
- half-life at 4.6 μM [2]: > 2 h
SMILES: CN1CCC(Cc2cccc(CNC3(c4ccc(F)cc4)CCCC3)c2)CC1 [Compound 1e]
- IC50 (breast cancer BT-474): 2.1 µM
- in vitro anticancer activity, times higher than CQ (several tumor cell lines): up to 50 times
- GFP-LC3-positive autophagosomes (fluorescent dots per cell) [3]: dose-dependent accumulation

- m,h-LM % at 120 min [2]: > 95%
- half-life at 4.6 μM [2]: > 2 h
SMILES: COc1cc(F)ccc1C1(NCc2cccc(CC3CCN(C)CC3)c2)CCCC1 [Compound 5, 1-(4-Fluoro-2-methoxy-phenyl)-N-[[3-[(1-methyl-4-piperidyl)methyl]phenyl]methyl]cyclopentanamine Dihydrochloride]

- m,h-LM % at 120 min [2]: > 95%
- half-life at 4.6 μM [2]: > 2 h
SMILES: CN1CCC(Cc2cccc(CNC3(c4ccc(F)c(F)c4)CCCC3)c2)CC1 [Compound 7, 1-(3,4-Difluorophenyl)-N-[[3-[(1-methyl-4-piperidyl)methyl]phenyl]methyl]cyclopentanamine;dihydrochloride]

- half-life at 4.6 μM [2]: > 2 h
SMILES: CN1CCC(Cc2cc(CNC3(c4ccc(F)cc4)CCCC3)ccc2F)CC1 [Compound 11, N-[[4-Fluoro-3-[(1-methyl-4-piperidyl)methyl]phenyl]methyl]-1-(4-fluorophenyl)cyclopentanamine Dihydrochloride]

- half-life at 4.6 μM [2]: > 2 h
SMILES: CN1CCC(Cc2ccc(F)c(CNC3(c4ccc(F)cc4)CCCC3)c2)CC1 [Compound 14, N-[[2-Fluoro-5-[(1-methyl-4-piperidyl)methyl]phenyl]methyl]-1-(4-fluorophenyl)cyclopentanamine Dihydrochloride]

- half-life at 4.6 μM [2]: > 2 h
SMILES: CN1CCC(Cc2cc(CNC3(c4ccc(F)cc4)CCCC3)c(F)cc2F)CC1 [Compound 16, N-[[2,4-Difluoro-5-[(1-methyl-4-piperidyl)methyl]phenyl]methyl]-1-(4-fluorophenyl)cyclopentanamine Dihydrochloride]

More lines, now with the values behind:

SMILES: CCN(CC)CCCC(C)Nc1ccnc2cc(Cl)ccc12 (stereo not shown) [CQ, Chloroquine]
- efficacy in xenograft models (xenograft models): completely ineffective
- concentrations blocking hERG activity [1]: single-digit

SMILES: CN1CCN(Cc2cc(CNC3(c4ccccc4F)CCCC3)ccc2O)CC1 [Compound 1a, 4-[[[1-(2-fluorophenyl)cyclopentyl]amino]methyl]-2-[(4-methylpiperazin-1-yl)methyl]phenol]
- IC50 (breast cancer BT-474): 30.1 µM

SMILES: CN1CCC(Cc2cccc(CNC3(c4ccc(F)cc4O)CCCC3)c2)CC1 [Compound 6, 5-Fluoro-2-[1-[[3-[(1-methyl-4-piperidyl)methyl]phenyl]methylamino]cyclopentyl]phenol Dihydrochloride]
- m,h-LM % at 120 min [2]: > 95%
- half-life at 4.6 μM [2]: > 2 h

SMILES: COc1cc(C2(NCc3cccc(CC4CCN(C)CC4)c3)CCCC2)ccc1F [Compound 9, 1-(4-Fluoro-3-methoxy-phenyl)-N-[[3-[(1-methyl-4-piperidyl)methyl]phenyl]methyl]cyclopentanamine Dihydrochloride]
- m,h-LM % at 120 min [2]: > 95%
- half-life at 4.6 μM [2]: > 2 h

SMILES: CN1CCC(Cc2cccc(CNC3(c4ccc(F)c(O)c4)CCCC3)c2)CC1 [Compound 10, 2-Fluoro-5-[1-[[3-[(1-methyl-4-piperidyl)methyl]phenyl]methylamino]cyclopentyl]phenol Dihydrochloride]
- m,h-LM % at 120 min [2]: > 95%

SMILES: CN1CCC(Cc2cc(CNC3(c4ccc(F)cc4)CCCC3)ccc2O)CC1 [Compound 12, 4-[[[1-(4-Fluorophenyl)cyclopentyl]amino]methyl]-2-[(1-methyl-4-piperidyl)methyl]phenol Dihydrochloride]
- half-life at 4.6 μM [2]: > 2 h

SMILES: CN1CCC(Cc2ccc(O)c(CNC3(c4ccc(F)cc4)CCCC3)c2)CC1 [Compound 15, 2-[[[1-(4-Fluorophenyl)cyclopentyl]amino]methyl]-4-[(1-methyl-4-piperidyl)methyl]phenol Dihydrochloride]
- half-life at 4.6 μM [2]: > 2 h

SMILES: CN1CC2(CC(Cc3cccc(CNC4(c5ccc(F)cc5)CCCC4)c3)C2)C1 [Compound 21, 1-(4-Fluorophenyl)-N-[[3-[(2-methyl-2-azaspiro[3.3]heptan-6-yl)methyl]phenyl]methyl]cyclopentanamine Dihydrochloride]
- half-life at 4.6 μM [2]: > 2 h

SMILES: COc1cc(F)ccc1C1(NCc2ccc(F)c(CC3CCN(C)CC3)c2)CCCC1 [Compound 22, 1-(4-Fluoro-2-methoxy-phenyl)-N-[[4-fluoro-3-[(1-methyl-4-piperidyl)methyl]phenyl]methyl]cyclopentanamine Dihydrochloride]
- half-life at 4.6 μM [2]: > 2 h

SMILES: Fc1ccc(C2(NCc3ccc(F)c(CC4CCNCC4)c3)CCCC2)cc1 [Compound 24, 1-(4-Fluorophenyl)-N-[[4-fluoro-3-(4-piperidylmethyl)phenyl]methyl]cyclopentanamine Dihydrochloride]
- m,h-LM t1/2 [2]: > 2 h
- half-life at 4.6 μM [2]: > 2 h
- caspase-activity and cleaved PARP protein levels (BT-474 cells): dose-dependent induction
- tumor expression of REV-ERB target genes BMAL1 and PEPCK (A375 xenografts; 30 mg/kg ip for 2 days, tumors collected after 48 h, versus control): significantly higher expression
- average tumor volume (excised tumors) (A375 xenografts; [4]): 307.7 mm^3
- average tumor weight (A375 xenografts; [4]): 0.365 g
- effects on body weight (A375 xenografts; 30 mg/kg ip, 3/5 d schedule, mice bearing A375 xenografts): negligible effects
- increase in fluorescent dots compared with 1e ([3]; all the doses tested): significantly higher increase
- GFP-LC3-positive autophagosomes (fluorescent dots per cell) [3]: dose-dependent accumulation
- reduction in body weight (Tolerability studies; 69 μmol/kg (31 mg/kg) ip daily): ≤ 5%
- tolerability (body weight, water and food intake) (Tolerability studies; 69 μmol/kg (31 mg/kg) ip, 3/5 d schedule, 15-day period): well tolerated
- signs of arched backs and lethargy (Tolerability studies; 138 μmol/kg (62 mg/kg) ip daily): did not observe clear signs of arched backs and lethargy
- animal body weight (Tolerability studies; 138 μmol/kg (62 mg/kg) ip daily, after 2 days of treatment): significantly reduced
- reduction in body weight (Tolerability studies; 138 μmol/kg (62 mg/kg) ip every other day): ≤ 5%

SMILES: Fc1ccc(C2(NCc3cc(CC4CCNCC4)ccc3F)CCCC2)cc1 [Compound 25, 1-(4-Fluorophenyl)-N-[[2-fluoro-5-(4-piperidylmethyl)phenyl]methyl]cyclopentanamine Dihydrochloride]
- m,h-LM t1/2 [2]: > 2 h

SMILES: CCN(CCO)CCCC(C)Nc1ccnc2cc(Cl)ccc12 (stereo not shown) [HCQ, hydroxychloroquine]
- concentrations blocking hERG activity [1]: single-digit
